Screening data as filed in PubChem BioAssay.
CHRM5 PAM = potentiates acetylcholine response at human M5 receptor. P08912. CHO-K1 hM5, Fluo-8 calcium, ACh EC20 PAM; 0% = ACh EC20, 100% = ACh EC100. activation, % at 3 µM. 360,000 compounds, 0.3% hits. AID 624038;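 active means activation above the run cutoff, the mean activation of all test compounds plus 3 SD, cut at about 18% in these data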
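System: CHO-K1 hM5 cells. Reagent: acetylcholine, EC20 level. Compound dosing: single dose, 3 µM nominal final test concentration. Timing: Post-acetylcholine fluorescence recording 140 s. Detection: Fluo-8 calcium fluorescence. Read-out: % activation, ACh-normalized. Benchmarks: ACh EC20 and EC100 wells. Repeats: singlicate, one well per test compound.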
CHRM5 antagonist = antagonists of human muscarinic M5 receptor (CHRM5). P08912. CHO-hM5 cells, Fluo-8 calcium fluorescence, ACh EC80. inhibition, % at 3 µM. 360,000 compounds, 0.59% hits. AID 624040;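 active means inhibition above a per-plate cutoff, the mean of that plate's test compounds plus 3 SD, cut at about 27% in these data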;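 further: 0% = acetylcholine EC80 with DMSO and 100% = DMSO without agonist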
CHRM5 agonist = CHRM5 agonism in calcium assay; activation, % at 3 µM; 360,000 compounds, 0.19% hits; P08912; AID 624037; CHO-K1 hM5 cells, Fluo-8 calcium fluorescence; 0% DMSO wells, 100% maximal acetylcholine response;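 active means activation above the run's mean over test compounds plus 3 SD, cut at about 23% in these data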;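 further: signal is peak over basal fluorescence ratio across the kinetic read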
CHRM4 antagonist = antagonists of human muscarinic M4 receptor (CHRM4); 360,000 compounds, 0.73% hits; P08173; inhibition, % at 3 µM; CHO-hM4 cells, ACh EC80, Fluo-8 calcium fluorescence;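 active means inhibition above its plate's cutoff, the mean inhibition of sample wells plus 3 SD, cut at about 27% in these data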;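 further: 0% = acetylcholine EC80 with DMSO and 100% = DMSO without agonist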
Target sequence (P08173 whole entry, looked up): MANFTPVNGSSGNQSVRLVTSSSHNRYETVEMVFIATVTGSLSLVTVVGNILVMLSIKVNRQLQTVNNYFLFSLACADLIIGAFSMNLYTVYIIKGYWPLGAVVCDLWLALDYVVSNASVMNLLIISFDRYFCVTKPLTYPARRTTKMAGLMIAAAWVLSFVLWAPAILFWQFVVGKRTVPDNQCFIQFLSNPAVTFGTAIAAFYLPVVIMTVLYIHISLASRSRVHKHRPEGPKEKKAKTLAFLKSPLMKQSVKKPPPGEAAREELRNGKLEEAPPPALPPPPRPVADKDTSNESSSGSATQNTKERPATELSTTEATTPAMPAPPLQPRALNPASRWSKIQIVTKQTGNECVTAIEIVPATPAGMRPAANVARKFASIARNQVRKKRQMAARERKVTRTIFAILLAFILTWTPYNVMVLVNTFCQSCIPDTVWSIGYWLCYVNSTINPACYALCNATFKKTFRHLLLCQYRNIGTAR
CHRM4 agonist = CHRM4 agonism in calcium assay. P08173. CHO-K1 hM4/Gqi5, Fluo-8 calcium fluorescence; vehicle 0%, full acetylcholine response 100%. activation, % at 3 µM. 360,000 compounds, 0.14% hits. AID 624127;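 active means activation above the run mean over all test wells plus 3 SD, cut at about 32% in these data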;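 further: peak over basal fluorescence ratio per well then scaled between controls; 0% = DMSO wells and 100% = acetylcholine at EC100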
CHRM4 PAM = positive allosteric modulators of human muscarinic M4 receptor. 360,000 compounds, 0.4% hits. CHO-K1 hM4/Gqi5, Fluo-8 calcium fluorescence, ACh EC20; 0% = ACh EC20, 100% = maximal ACh. activation, % at 3 µM;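 active means activation above its plate's cutoff, the mean activation of sample wells plus 3 SD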
Starred values were filed as active, the others as inactive; ! = not confirmed by another sample. An excerpt weighted towards active compounds, which were near 1.8% of everything screened.

How did Cc1cc(OCCCC(=O)Nc2cccc(-n3cnnn3)c2)ccc1Cl do in these assays?
CHRM5 PAM: -17.0; CHRM5 antagonist: 27.2*; CHRM5 agonist: 5.8; CHRM4 antagonist: 12.7; CHRM4 agonist: 18.7; CHRM4 PAM: -13.5

Results for Cc1nc2nc(SCC(=O)NCCCN3CCCCC3)nn2c(C)c1Cc1ccccc1 ?
CHRM5 PAM: -3.8; CHRM5 antagonist: 13.6; CHRM5 agonist: -6.0; CHRM4 antagonist: 4.0; CHRM4 agonist: 0.9; CHRM4 PAM: -14.4

What do the screens show for `CC(=O)Nc1ccccc1OCC(=O)c1cc(C)n(Cc2cccs2)c1C`?
CHRM5 PAM: -17.0; CHRM5 antagonist: 29.7*; CHRM5 agonist: 6.1; CHRM4 antagonist: 22.4; CHRM4 agonist: 12.3; CHRM4 PAM: -8.3

Results for CN1CCN(S(=O)(=O)c2ccc(NC(=O)Nc3cccc(Cl)c3)cc2)CC1 ?
CHRM5 PAM: -3.2; CHRM5 antagonist: 12.5; CHRM5 agonist: 2.6; CHRM4 antagonist: 28.6*; CHRM4 agonist: 12.9; CHRM4 PAM: -8.2

How did O=C(NCc1ccco1)c1ccc(CS(=O)c2ccccc2Cl)o1 (centres undefined) do in these assays?
CHRM5 PAM: -7.0; CHRM5 antagonist: 6.8; CHRM5 agonist: 0.2; CHRM4 antagonist: -20.9; CHRM4 agonist: 2.7; CHRM4 PAM: 5.2

How did CCn1nnnc1NCc1ccc(N2CCCC2)cc1 do in these assays?
CHRM5 PAM: -7.5; CHRM5 antagonist: 14.1; CHRM5 agonist: -9.5; CHRM4 antagonist: 35.1*; CHRM4 agonist: 0.6; CHRM4 PAM: -24.2

Results for CN(CC1COc2ccccc2O1)C(=O)CCNS(=O)(=O)c1ccc(F)c(Cl)c1 (centres undefined) ?
CHRM5 PAM: 0.5; CHRM5 antagonist: -0.1; CHRM5 agonist: 0.1; CHRM4 antagonist: -21.5; CHRM4 agonist: 7.2; CHRM4 PAM: -0.2

What do the screens show for `C[C@H]1COC(=O)[C@@H](NC(=O)OCC2c3ccccc3-c3ccccc32)C/C=C\C[C@H](CC(=O)NCCO)C(=O)N1`?
CHRM5 PAM: -4.4; CHRM5 antagonist: 8.8; CHRM5 agonist: -1.7; CHRM4 antagonist: 0.7; CHRM4 agonist: 0.0; CHRM4 PAM: 1.3

How did Cc1ccc(S(=O)(=O)N2C3CC(c4ccccc4)N(S(=O)(=O)c4cccc(Cl)c4)CC3C(=O)C[C@H]2c2ccccc2)cc1 (some centres undefined) do in these assays?
CHRM5 PAM: 5.2; CHRM5 antagonist: -8.0; CHRM5 agonist: 2.9; CHRM4 antagonist: -3.4; CHRM4 agonist: 2.2; CHRM4 PAM: 5.4

How did C1=CN2CCC1C(c1ccccc1)C2 (centres undefined) do in these assays?
CHRM5 PAM: -14.7; CHRM5 antagonist: 73.9*; CHRM5 agonist: 3.4; CHRM4 antagonist: 36.1*; CHRM4 agonist: 2.5; CHRM4 PAM: -11.2

How did CN(C)S(=O)(=O)c1cccc(C(=O)OCC(=O)c2c(N)n(C)c(=O)n(C)c2=O)c1 do in these assays?
CHRM5 PAM: -1.7; CHRM5 antagonist: 5.8; CHRM5 agonist: -1.4; CHRM4 antagonist: -8.5; CHRM4 agonist: 4.0; CHRM4 PAM: 2.4

Results for CCOC(=O)N1CCN(C(=O)C[C@@H]2C[C@@]3(C(=O)OC)CC(C)(C)CC=C3N(Cc3cccc4ccccc34)C2=O)CC1 ?
CHRM5 PAM: -0.2; CHRM5 antagonist: 6.7; CHRM5 agonist: 4.0; CHRM4 antagonist: -19.6; CHRM4 agonist: 12.6; CHRM4 PAM: 0.6

How did CCC(C)Sc1cccc(-c2nc3cc(C)ccn3c2NCc2ccccc2)c1 (centres undefined) do in these assays?
CHRM5 PAM: -26.2; CHRM5 antagonist: 17.4; CHRM5 agonist: -7.0; CHRM4 antagonist: 44.1*!; CHRM4 agonist: 8.1; CHRM4 PAM: -12.2

Results for CCCCC(CC(O)COCC(C)C)C(=O)NN (centres undefined) ?
CHRM5 PAM: 6.8; CHRM5 antagonist: -4.0; CHRM5 agonist: -2.8; CHRM4 antagonist: 0.3; CHRM4 agonist: 0.4; CHRM4 PAM: 7.8

Results for CCN1CCN(CCn2c(=S)[nH]c3ccccc3c2=O)CC1 ?
CHRM5 PAM: -25.3; CHRM5 antagonist: 73.2*; CHRM5 agonist: -12.4; CHRM4 antagonist: 23.4; CHRM4 agonist: 0.5; CHRM4 PAM: -16.8

How did Cc1csc(CN(C)C(=O)CC2C(=O)NCCN2Cc2ccc(Cl)c(F)c2)n1 (centres undefined) do in these assays?
CHRM5 PAM: 0.3; CHRM5 antagonist: -1.6; CHRM5 agonist: -3.4; CHRM4 antagonist: -7.9; CHRM4 agonist: 1.8; CHRM4 PAM: -0.3

Results for Cc1nn(CC(=O)N2CCc3ccccc3C2)c(C)c1Cl ?
CHRM5 PAM: 21.3*; CHRM5 antagonist: -11.4; CHRM5 agonist: -5.1; CHRM4 antagonist: -8.2; CHRM4 agonist: -0.7; CHRM4 PAM: 0.7

How did CCC1C(=O)N=C(SCC(=O)Nc2cccc3ccccc23)NC1=O (centres undefined) do in these assays?
CHRM5 PAM: 4.8; CHRM5 antagonist: -7.4; CHRM5 agonist: 0.8; CHRM4 antagonist: 8.7; CHRM4 agonist: 0.8; CHRM4 PAM: 28.1*

What do the screens show for `COc1ncccc1C(=O)Nc1c(-c2ccccc2)[nH][nH]c1=O`?
CHRM5 PAM: -6.0; CHRM5 antagonist: 11.4; CHRM5 agonist: 0.7; CHRM4 antagonist: 39.1*; CHRM4 agonist: 2.8; CHRM4 PAM: 0.8

What do the screens show for `O=c1c(-c2ccccc2)c(O)c2cccc3c2n1CCC3`?
CHRM5 PAM: 1.7; CHRM5 antagonist: -2.8; CHRM5 agonist: -2.9; CHRM4 antagonist: -15.0; CHRM4 agonist: 0.2; CHRM4 PAM: 17.3*

What do the screens show for `C[C@H]1CN([C@@H](C)CO)C(=O)Cc2cc(NC(=O)CCC(F)(F)F)ccc2O[C@H]1CN(C)S(=O)(=O)c1ccc(Cl)cc1`?
CHRM5 PAM: 5.8; CHRM5 antagonist: -2.9; CHRM5 agonist: -5.5; CHRM4 antagonist: 36.3*; CHRM4 agonist: 1.1; CHRM4 PAM: -15.1

How did CCN(Cc1ccc(OC)c(F)c1)C(C)C(=O)Nc1ccc(S(=O)(=O)N2CCCC2)cc1 (centres undefined) do in these assays?
CHRM5 PAM: -0.9; CHRM5 antagonist: -3.0; CHRM5 agonist: -1.2; CHRM4 antagonist: -3.4; CHRM4 agonist: 0.3; CHRM4 PAM: -7.7

How did CC(C)(Cc1ccc(O)cc1)NC(=O)SCc1ccccc1 do in these assays?
CHRM5 PAM: -3.8; CHRM5 antagonist: 18.4; CHRM5 agonist: -1.1; CHRM4 antagonist: 10.6; CHRM4 agonist: -0.4; CHRM4 PAM: 1.7

How did CC1(Cc2cccc(C(F)(F)F)c2)C(=O)Nc2ccc(-c3ccc(F)c(Cl)c3)cc21 (centres undefined) do in these assays?
CHRM5 PAM: 1.2; CHRM5 antagonist: -1.1; CHRM5 agonist: 1.8; CHRM4 antagonist: -5.9; CHRM4 agonist: 0.7; CHRM4 PAM: 4.1

Results for C[N+]1(CCOC(=O)C2(c3ccccc3)CCCC2)CCCCC1 ?
CHRM5 PAM: -17.3; CHRM5 antagonist: 97.9*; CHRM5 agonist: -7.8; CHRM4 antagonist: 97.4*; CHRM4 agonist: 0.0; CHRM4 PAM: -26.1

Results for Cc1nnc(SCc2nnc(-c3cccs3)o2)n1Cc1ccccc1 ?
CHRM5 PAM: -2.3; CHRM5 antagonist: 7.0; CHRM5 agonist: -0.6; CHRM4 antagonist: 0.5; CHRM4 agonist: 1.6; CHRM4 PAM: 1.3
